Source: ChEMBL document CHEMBL1148339, “Synthesis, structure-activity relationships, and drug resistance of beta-d-3'-fluoro-2',3'-unsaturated nucleosides as anti-HIV Agents” (J Med Chem, 2004)

Substrate: Nc1ncnc2c1ncn2[C@H]1C=C[C@@H](CO)O1
Assay: Menten constant against adenosine deaminase (ADA)
Outline: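 Deamination by calf intestinal mucosa adenosine deaminase (0.15 units, MW 33 000, in 2 mL) in phosphate buffer pH 7.4 at 25 °C, substrate 15–100 μM, monitored by UV at 265 nm. Initial rates from graphical fitting of concentration vs time; Vmax and KM from Lineweaver–Burk plot, kcat calculated from enzyme amount.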

B1: Adenosine deaminase (Bos taurus), P56658 (protein)
chain: MAQTPAFNKPKVELHVHLDGAIKPETILYYGRKRGIALPADTPEELQNIIGMDKPLSLPEFLAKFDYYMPAIAGCREAVKRIAYEFVEMKAKDGVVYVEVRYSPHLLANSKVEPIPWNQAEGDLTPDEVVSLVNQGLQEGERDFGVKVRSILCCMRHQPSWSSEVVELCKKYREQTVVAIDLAGDETIEGSSLFPGHVKAYAEAVKSGVHRTVHAGEVGSANVVKEAVDTLKTERLGHGYHTLEDATLYNRLRQENMHFEVCPWSSYLTGAWKPDTEHPVVRFKNDQVNYSLNTDDPLIFKSTLDTDYQMTKNEMGFTEEEFKRLNINAAKSSFLPEDEKKELLDLLYKAYGMPSPASAEQCL
- Km: 30 µM
